Data reported in ChEMBL document CHEMBL1250484, “Synthesis and antioxidant activity of quinolinobenzothiazinones” (2010).

Tests used:
Mus musculus [1] = species: Mus musculus; experiment: Antioxidant activity in Swiss albino mouse assessed as lipid peroxidation level measured per mg of tissue after 7 days; format: functional, organism-based
Summary of the method: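 Male random-bred Swiss albino mice (24 ± 2 g) dosed orally once daily for 7 days with compound in 0.1 ml double-distilled water; controls water only. Liver perfused with cold 0.9% NaCl, homogenized 10% w/v in tris-KCl pH 7.4. TBARS: sample with tris-KCl, 30% TCA, 52 mM TBA, 25 min at 80 °C, centrifuged; supernatant read at 531.8 nm, expressed as malondialdehyde per mg protein.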

Mus musculus [2] = species: Mus musculus; experiment: Antioxidant activity in Swiss albino mouse assessed as reduced glutathione level measured per mg of tissue after 7 days; format: functional
Summary of the method: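 Male Swiss albino mice (24 ± 2 g) given compound orally in 0.1 ml double-distilled water daily for 7 days; controls got water. Perfused liver homogenized 10% w/v in tris-KCl pH 7.4, precipitated with 25% TCA, centrifuged. 0.1 ml supernatant mixed with 2 ml 0.6 mM DTNB and 0.9 ml […] pH 8.0; absorbance at 412 nm for GSH.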

[3] = test system: Radical scavenging activity; experiment: Antioxidant activity assessed as DPPH radical scavenging activity at 1 mg/ml; format: functional
Summary of the method: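 Compound stock 1 mg/ml in methanol; 50 µl added to 5 ml 0.004% methanolic DPPH. Incubated 30 min in dark at room temperature, absorbance at 517 nm against blank. Percent inhibition calculated by formula; triplicate.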

[4] = Antioxidant activity assessed as ABTS radical scavenging activity after 1 min; format: functional
Summary of the method: (§1)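 ABTS radical cation made from 7 mM ABTS in deionized water plus potassium persulphate (2.45 mM), kept dark at room temperature 12–16 h, then diluted with ethanol to A734 0.700 ± 0.020. 1 ml of this added to 10 µl compound; absorbance at 734 nm read at 30 °C at 1–6 min after mixing. Triplicate determinations.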

[5] = Antioxidant activity assessed as ABTS radical scavenging activity after 2 mins; format: functional; summary of the method: as §1
[6] = Antioxidant activity assessed as ABTS radical scavenging activity after 4 mins; format: functional; summary of the method: as §1
[7] = Antioxidant activity assessed as ABTS radical scavenging activity after 6 mins; format: functional; summary of the method: as §1

For `Cc1ccc2[nH]c(=O)c3c(c2c1)Nc1ccc(Br)cc1S3`, the Activity (Mus musculus [1]) was 6.42 nmol, the Activity (Mus musculus [2]) was 5 nmol and the inhibition [3] was 13.7%. It also gave a deltaA [4] of 0.412, a deltaA [5] of 0.406 and a deltaA [6] of 0.406. The deltaA [7] was 0.406.
For `COc1cccc2c3c(c(=O)[nH]c12)Sc1cc(Br)ccc1N3`, the Activity (Mus musculus [1]) was 6.51 nmol, the Activity (Mus musculus [2]) was 5.01 nmol and the inhibition [3] was 53.8%. The deltaA [4] was 0.141, the deltaA [5] was 0.098 and the deltaA [6] was 0.098. For the same molecule, the deltaA [7] was 0.095.
With `Cc1ccc2[nH]c(=O)c3c(c2c1)Nc1c(cccc1C(F)(F)F)S3` the Activity (Mus musculus [1]) was 6.53 nmol, the Activity (Mus musculus [2]) was 4.9 nmol and the inhibition [3] was 22.4%. The deltaA [4] was 0.328, the deltaA [5] was 0.318 and the deltaA [6] was 0.318. For the same molecule, the deltaA [7] was 0.318.
`COc1cccc2c1Nc1c(c(=O)[nH]c3c(OC)cccc13)S2` gave an Activity (Mus musculus [1]) of 6.81 nmol, an Activity (Mus musculus [2]) of 4.8 nmol and an inhibition [3] of 54.3%. The deltaA [4] was 0.055, the deltaA [5] was 0.052 and the deltaA [6] was 0.052. It also gave a deltaA [7] of 0.052.
With `Cc1cccc2c1Nc1c(c(=O)[nH]c3c(C)cccc13)S2` the Activity (Mus musculus [1]) was 6.72 nmol, the Activity (Mus musculus [2]) was 4.51 nmol and the inhibition [3] was 2.71%. It also gave a deltaA [4] of 0.62, a deltaA [5] of 0.61 and a deltaA [6] of 0.61. The deltaA [7] was 0.61.
`Cc1ccc2[nH]c(=O)c3c(c2c1)Nc1c(C)cccc1S3` gave an Activity (Mus musculus [1]) of 6.69 nmol, an Activity (Mus musculus [2]) of 4.5 nmol and an inhibition [3] of 8.33%. For the same molecule, the deltaA [4] was 0.56, the deltaA [5] was 0.52 and the deltaA [6] was 0.52. It also gave a deltaA [7] of 0.52.
